Data as given in ChEMBL document CHEMBL1759861, “Synthesis of 9-substituted derivatives of berberine as anti-HIV agents” (Eur J Med Chem, 2011).

Legend:
[1] = tested on: Human immunodeficiency virus 1; assay: Antiviral activity against 0.05 MOI Human immunodeficiency virus 1 NL4.3 infected in human CEM cells expressing green fluorescent protein assessed as p24 antigen production at 4.88 uM measured 7 days post infection by ELISA; format: functional; conditions: Human immunodeficiency virus 1, NL4.3, CCRF-CEM, 168 h
In short: (§1)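 CD4+ T-cell line CEM-GFP infected with HIV-1 NL4.3 at MOI 0.05, monitored by GFP under the microscope. Each sample tested at a single concentration, its highest noncytotoxic concentration, for up to 7 days post infection. Day-7 culture supernatant assayed for virus by p24 antigen capture ELISA; % inhibition of replication reported. AZT positive control.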

[2] = tested on: Human immunodeficiency virus 1; assay: Antiviral activity against 0.05 MOI Human immunodeficiency virus 1 NL4.3 infected in human CEM cells expressing green fluorescent protein assessed as p24 antigen production at 18.03 uM measured 7 days post infection by ELISA; format: functional; conditions: Human immunodeficiency virus 1, NL4.3, CCRF-CEM, 168 h; in short: as §1
[3] = tested on: Human immunodeficiency virus 1; assay: Antiviral activity against 0.05 MOI Human immunodeficiency virus 1 NL4.3 infected in human CEM cells expressing green fluorescent protein assessed as p24 antigen production at 5.31 uM measured 7 days post infection by ELISA; format: functional; conditions: Human immunodeficiency virus 1, NL4.3, CCRF-CEM, 168 h; in short: as §1
[4] = tested on: Human immunodeficiency virus 1; assay: Antiviral activity against 0.05 MOI Human immunodeficiency virus 1 NL4.3 infected in human CEM cells expressing green fluorescent protein assessed as p24 antigen production at 0.02 uM measured 7 days post infection by ELISA; format: functional; conditions: Human immunodeficiency virus 1, NL4.3, CCRF-CEM, 168 h; in short: as §1
[5] = tested on: Human immunodeficiency virus 1; assay: Antiviral activity against 0.05 MOI Human immunodeficiency virus 1 NL4.3 infected in human CEM cells expressing green fluorescent protein assessed as p24 antigen production at 1.03 uM measured 7 days post infection by ELISA; format: functional; conditions: Human immunodeficiency virus 1, NL4.3, CCRF-CEM, 168 h; in short: as §1
[6] = Cytotoxicity against human CEM cells expressing green fluorescent protein after 48 hrs by MTT assay; format: cell-based, CCRF-CEM
In short: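 Uninfected CEM-GFP cells seeded at 2×10^4 cells/well with samples at several concentrations, untreated and vehicle-treated controls, 48 h. MTT reagent (5 mg/ml stock) added, formazan solubilised, absorbance read at 540 nm. CC50 is the concentration giving 50% cytotoxicity.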

[7] = Therapeutic index, ratio of CC50 for human CEM cells expressing green fluorescent protein to EC50 for Human immunodeficiency virus 1 NL4.3; format: cell-based, CCRF-CEM; conditions: read-out: TI
In short: (§2)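 CEM-GFP cells infected with HIV-1 NL4.3 (MOI 0.05) and cultured with samples over a concentration range up to 7 days post infection. p24 antigen capture ELISA on day-7 supernatant. EC50 is the concentration giving 50% inhibition of infected cells. Therapeutic index is CC50 in uninfected cells (MTT, 48 h) divided by EC50.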

[8] = tested on: Human immunodeficiency virus 1; assay: Antiviral activity against 0.05 MOI Human immunodeficiency virus 1 NL4.3 infected in human CEM cells expressing green fluorescent protein assessed as p24 antigen production at 0.29 uM measured 7 days post infection by ELISA; format: functional; conditions: Human immunodeficiency virus 1, NL4.3, CCRF-CEM, 168 h; in short: as §1
[9] = molecular target: Human immunodeficiency virus type 1 reverse transcriptase (Human immunodeficiency virus 1) (UniProt Q72547); assay: Inhibition of Human immunodeficiency virus 1 NL4.3 reverse transcriptase activity at 20 ug/ml
[10] = tested on: Human immunodeficiency virus 1; assay: Antiviral activity against 0.05 MOI Human immunodeficiency virus 1 NL4.3 infected in human CEM cells expressing green fluorescent protein assessed as p24 antigen production measured 7 days post infection by ELISA; format: functional, organism-based; conditions: Human immunodeficiency virus 1, NL4.3, CCRF-CEM, 168 h; in short: as §2
[11] = tested on: Human immunodeficiency virus 1; assay: Antiviral activity against 0.05 MOI Human immunodeficiency virus 1 NL4.3 infected in human CEM cells expressing green fluorescent protein assessed as p24 antigen production at 2.24 uM measured 7 days post infection by ELISA; format: functional; conditions: Human immunodeficiency virus 1, NL4.3, CCRF-CEM, 168 h; in short: as §1
[12] = tested on: Human immunodeficiency virus 1; assay: Antiviral activity against 0.05 MOI Human immunodeficiency virus 1 NL4.3 infected in human CEM cells expressing green fluorescent protein assessed as p24 antigen production at 1.95 uM measured 7 days post infection by ELISA; format: functional; conditions: Human immunodeficiency virus 1, NL4.3, CCRF-CEM, 168 h; in short: as §1
[13] = tested on: Human immunodeficiency virus 1; assay: Antiviral activity against 0.05 MOI Human immunodeficiency virus 1 NL4.3 infected in human CEM cells expressing green fluorescent protein assessed as p24 antigen production at 5.30 uM measured 7 days post infection by ELISA; format: functional; conditions: Human immunodeficiency virus 1, NL4.3, CCRF-CEM, 168 h; in short: as §1
[14] = tested on: Human immunodeficiency virus 1; assay: Antiviral activity against 0.05 MOI Human immunodeficiency virus 1 NL4.3 infected in human CEM cells expressing green fluorescent protein assessed as p24 antigen production at 1.05 uM measured 7 days post infection by ELISA; format: functional; conditions: Human immunodeficiency virus 1, NL4.3, CCRF-CEM, 168 h; in short: as §1
[15] = tested on: Human immunodeficiency virus 1; assay: Antiviral activity against 0.05 MOI Human immunodeficiency virus 1 NL4.3 infected in human CEM cells expressing green fluorescent protein assessed as p24 antigen production at 4.69 uM measured 7 days post infection by ELISA; format: functional; conditions: Human immunodeficiency virus 1, NL4.3, CCRF-CEM, 168 h; in short: as §1
[16] = tested on: Human immunodeficiency virus 1; assay: Antiviral activity against 0.05 MOI Human immunodeficiency virus 1 NL4.3 infected in human CEM cells expressing green fluorescent protein assessed as p24 antigen production at 21.65 uM measured 7 days post infection by ELISA; format: functional; conditions: Human immunodeficiency virus 1, NL4.3, CCRF-CEM, 168 h; in short: as §1
[17] = molecular target: Human immunodeficiency virus type 1 reverse transcriptase (Human immunodeficiency virus 1) (UniProt Q72547); assay: Inhibition of Human immunodeficiency virus 1 NL4.3 reverse transcriptase activity at 200 ug/ml
In short: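 HIV-1 RT inhibition measured with a colorimetric reverse transcriptase assay kit, following the manufacturer's protocol; nevirapine served as the positive control.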

[18] = tested on: Human immunodeficiency virus 1; assay: Antiviral activity against 0.05 MOI Human immunodeficiency virus 1 NL4.3 infected in human CEM cells expressing green fluorescent protein assessed as p24 antigen production at 9.77 uM measured 7 days post infection by ELISA; format: functional; conditions: Human immunodeficiency virus 1, NL4.3, CCRF-CEM, 168 h; in short: as §1
[19] = tested on: Human immunodeficiency virus 1; assay: Antiviral activity against 0.05 MOI Human immunodeficiency virus 1 NL4.3 infected in human CEM cells expressing green fluorescent protein assessed as p24 antigen production at 4.32 uM measured 7 days post infection by ELISA; format: functional; conditions: Human immunodeficiency virus 1, NL4.3, CCRF-CEM, 168 h; in short: as §1
[20] = tested on: Human immunodeficiency virus 1; assay: Antiviral activity against 0.05 MOI Human immunodeficiency virus 1 NL4.3 infected in human CEM cells expressing green fluorescent protein assessed as p24 antigen production at 2.10 uM measured 7 days post infection by ELISA; format: functional; conditions: Human immunodeficiency virus 1, NL4.3, CCRF-CEM, 168 h; in short: as §1
[21] = tested on: Human immunodeficiency virus 1; assay: Antiviral activity against 0.05 MOI Human immunodeficiency virus 1 NL4.3 infected in human CEM cells expressing green fluorescent protein assessed as p24 antigen production at 15.52 uM measured 7 days post infection by ELISA; format: functional; conditions: Human immunodeficiency virus 1, NL4.3, CCRF-CEM, 168 h; in short: as §1
[22] = tested on: Human immunodeficiency virus 1; assay: Antiviral activity against 0.05 MOI Human immunodeficiency virus 1 NL4.3 infected in human CEM cells expressing green fluorescent protein assessed as p24 antigen production at 4.62 uM measured 7 days post infection by ELISA; format: functional; conditions: Human immunodeficiency virus 1, NL4.3, CCRF-CEM, 168 h; in short: as §1
[23] = tested on: Human immunodeficiency virus 1; assay: Antiviral activity against 0.05 MOI Human immunodeficiency virus 1 NL4.3 infected in human CEM cells expressing green fluorescent protein assessed as p24 antigen production at 5 uM measured 7 days post infection by ELISA; format: functional; conditions: Human immunodeficiency virus 1, NL4.3, CCRF-CEM, 168 h; in short: as §1

COc1ccc2cc3[n+](cc2c1OC(=O)c1ccc(F)c(C(F)(F)F)c1)CCc1cc2c(cc1-3)OCO2
inhibition at 4.88 µM [1]: 0%

COc1ccc2cc3[n+](cc2c1OC(=O)c1ccco1)CCc1cc2c(cc1-3)OCO2
inhibition at 18.03 µM [2]: 22.6%

COc1ccc2cc3[n+](cc2c1OC(=O)c1ccc2c(c1)OCO2)CCc1cc2c(cc1-3)OCO2
inhibition at 5.31 µM [3]: 45.6%

COc1ccc(C(=O)Oc2c(OC)ccc3cc4[n+](cc23)CCc2cc3c(cc2-4)OCO3)cc1
inhibition at 0.02 µM [4]: 44.3%

COc1ccc2cc3[n+](cc2c1OC(=O)C12CC4CC(CC(C4)C1)C2)CCc1cc2c(cc1-3)OCO2
inhibition at 1.03 µM [5]: 64.2%

COc1ccc2cc3[n+](cc2c1OC)CCc1cc2c(cc1-3)OCO2 [BERBERINE CHLORIDE]
CC50 at 48 h [6]: 2090 nM
selectivity ratio [7]: 16.1
inhibition at 0.29 µM [8]: 66%
inhibition [9]: 94%
EC50 [10]: 130 nM

COc1ccc2cc3[n+](cc2c1OC(=O)Cc1cccs1)CCc1cc2c(cc1-3)OCO2
inhibition at 2.24 µM [11]: 0%

COc1ccc2cc3[n+](cc2c1OC(=O)c1c(F)cccc1C(F)(F)F)CCc1cc2c(cc1-3)OCO2
inhibition at 1.95 µM [12]: 0%

COc1ccc2cc3[n+](cc2c1OC(=O)c1ccc(SC)cc1)CCc1cc2c(cc1-3)OCO2
inhibition at 5.3 µM [13]: 0%

COc1ccc2cc3[n+](cc2c1OC(=O)c1cccc2ccccc12)CCc1cc2c(cc1-3)OCO2
inhibition at 1.05 µM [14]: 0%

COc1ccc2cc3[n+](cc2c1OC(=O)c1ccccc1)CCc1cc2c(cc1-3)OCO2
inhibition at 4.69 µM [15]: 37.2%

COc1ccc2cc3[n+](cc2c1OC(=O)c1ccc(F)c(F)c1)CCc1cc2c(cc1-3)OCO2
inhibition at 21.65 µM [16]: 0%

COc1cc2c(cc1OC)[C@@H]1Cc3ccc(OC)c(OC)c3CN1CC2
inhibition [17]: 25%

COc1ccc2cc3[n+](cc2c1OC(=O)c1ccc(C(F)(F)F)cc1F)CCc1cc2c(cc1-3)OCO2
inhibition at 9.77 µM [18]: 23.4%

COc1ccc2cc3[n+](cc2c1OC(=O)c1ccc(F)cc1F)CCc1cc2c(cc1-3)OCO2
CC50 at 48 h [6]: 57100 nM
selectivity ratio [7]: 60.1
inhibition [9]: 99%
EC50 [10]: 950 nM
inhibition at 4.32 µM [19]: 71.7%

COc1ccc2cc3[n+](cc2c1OC(=O)c1ccc2ccccc2c1)CCc1cc2c(cc1-3)OCO2
inhibition at 2.1 µM [20]: 58.8%

COc1ccc2cc3[n+](cc2c1OC(=O)c1ccc(F)cc1C(F)(F)F)CCc1cc2c(cc1-3)OCO2
inhibition at 4.88 µM [1]: 0%

COc1ccc2cc3[n+](cc2c1O)CCc1cc2c(cc1-3)OCO2 [BERBERRUBINE CHLORIDE]
CC50 at 48 h [6]: 169000 nM
selectivity ratio [7]: 60.4
inhibition at 15.52 µM [21]: 77%
inhibition [9]: 99%
EC50 [10]: 2800 nM

COc1ccc2cc3[n+](cc2c1OC(=O)c1cccs1)CCc1cc2c(cc1-3)OCO2
CC50 at 48 h [6]: 91900 nM
selectivity ratio [7]: 50.5
inhibition [9]: 99%
EC50 [10]: 1820 nM
inhibition at 4.62 µM [22]: 73.1%

Cc1cn([C@H]2C[C@H](N=[N+]=[N-])[C@@H](CO)O2)c(=O)[nH]c1=O [ZIDOVUDINE]
EC50 [10]: 1050 nM
inhibition at 5 µM [23]: 89.8%
